In ChEMBL document CHEMBL5661974, “Pharmacologic characterization of a potent inhibitor of class I phosphatidylinositide 3-kinases” (Cancer Res, 2007):
Active and inactive are the calls of the source. No cut-off for these calls is given here.

Tests used:
[1] = Inhibition of recombinant human PI3K in cricetulus griseus CHO cells expressing GFP-tagged AKT2 assessed as translocation to the plasma membrane following IGF-1 stimulation by fluorescence assay
In short: (§1)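 CHO cells expressing GFP-tagged AKT1, AKT2, AKT3 or PDK1, held in 0.05% serum with 0.1% BSA and stimulated with 100 nmol/L IGF-1. Plasma-membrane translocation was read by automated fluorescence imaging, with IC50 from concentration-response curves; Z' above 0.5.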

PC-3 = test: Antitumor activity against PTEN null human PC-3 cells xenografted male Ncr model assessed as T/C at 30 mg/kg, ip administered once a daily for 14 days relative to control; format: functional; settings: time 14 day
U-87 MG [2] = test: Inhibition of cell invasion in human U-87MG cells at 50 nmol/L by transwell assay relative to control
U-87 MG [3] = test: Inhibition of recombinant PI3K in human U-87MG cells assessed as phosphorylation of AKT at Thr308 at 5 times of GI50 concentration within 15 mins treatment by immunoblot analysis; format: cell-based
U-87 MG [4] = settings: Homo sapiens, time 4.0 hrs
A2780 = test: Antiproliferative activity against human A2780 cells harboring PI3KCA/PTEN mutant assessed as cell growth inhibition incubated for 96 hrs by SRB assay; format: functional
HCT-116 [5] = test: Antitumor activity against PIK3CA mutant human HCT-116 cells xenografted female Ncr model assessed as body weight loss at 30 mg/kg, ip administered once a daily for 14 days relative to control; settings: time 14 day
[6] = Volume of distribution in BALB/C mouse plasma at 50 mg/kg, ip by LC-MS/MS analysis; format: ADME, organism-based; settings: in vivo
In short: (§2)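 Female BALB/c mice, 6–8 weeks old, dosed i.p. at 50 mg/kg in 20% […] β-cyclodextrin in saline, 0.1 mL/10 g. Serial blood samples; plasma was methanol-precipitated with an analogue internal standard. LC-MS/MS multiple reaction monitoring, external calibration 2–20,000 nmol/L. Noncompartmental analysis, model 200.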

MDA-MB-468 [7] = test: Antitumor activity against PTEN null human MDA-MB-468 cells xenografted female Ncr model assessed as T/C at 70 mg/kg, ip administered once a daily for 40 days relative to control; format: functional; settings: time 40 day
U-87 MG [8] = test: Inhibition of recombinant PI3K in human U-87MG cells assessed as phosphorylation of GSK3beta at Ser9 at 5 times of GI50 concentration within 15 mins treatment by immunoblot analysis; format: cell-based
[9] = Half life in BALB/C mouse plasma at 2.5 mg/kg, iv by LC-MS/MS analysis; format: ADME, organism-based
In short: (§3)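 Female BALB/c mice, 6–8 weeks old, given 2.5 mg/kg i.v. in 10% DMSO, 0.5% Tween 20 in saline. Plasma came from serial bleeds; tissues were homogenized in 2 or 3 volumes PBS. Samples were methanol-precipitated with an analogue internal standard, then LC-MS/MS by multiple reaction monitoring against an 8-point external calibration of 2–20,000 nmol/L. Parameters came from WinNonlin noncompartmental analysis, model 201 for plasma and model 200 for tissues.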

OVCAR-3 [10] = test: Antitumor activity against human OVCAR-3 cells xenografted female Ncr model assessed as T/C at 30 mg/kg, ip administered daily for 15 days relative to control; format: functional; settings: time 15 day
MDA-MB-435 [11] = test: Antitumor activity against ERB-B2 overexpressing human MDA-MB-435 cells xenografted female Ncr model assessed as T/C at 30 mg/kg, ip administered once a daily for 14 days relative to control; format: functional; settings: time 14 day
[12] = Inhibition of recombinant human PI3K in cricetulus griseus CHO cells expressing GFP-tagged AKT1 assessed as translocation to the plasma membrane following IGF-1 stimulation by fluorescence assay; in short: as §1
OVCAR-3 [13] = settings: Homo sapiens, dose 100.0 mg/kg, route ip
HCT-116 [14] = test: Antitumor activity against PIK3CA mutant human HCT-116 cells xenografted female Ncr model assessed as T/C at 30 mg/kg, ip administered once a daily for 14 days relative to control; format: functional; settings: time 14 day
MDA-MB-435 [15] = test: Antiproliferative activity against human MDA-MB-435 cells harboring AKT assessed as cell growth inhibition incubated for 96 hrs by SRB assay; format: functional
MDA-MB-435 [16] = test: Antitumor activity against ERB-B2 overexpressing human MDA-MB-435 cells xenografted female Ncr model assessed as T/C at 30 mg/kg, ip administered twice a daily for 14 days relative to control; format: functional; settings: time 14 day
HCT-116 [17] = test: Antitumor activity against PIK3CA mutant human HCT-116 cells xenografted female Ncr model assessed as T/C at 30 mg/kg, ip administered twice a daily for 14 days relative to control; format: functional; settings: time 14 day
MDA-MB-468 [18] = test: Antitumor activity against PTEN null human MDA-MB-468 cells xenografted female Ncr model assessed as T/C at 40 mg/kg, ip administered once a daily for 40 days relative to control; format: functional; settings: time 40 day
IGROV-1 = test: Antitumor activity against PIK3CA mutant human IGROV-1 cells xenografted female Ncr model assessed as T/C at 70 mg/kg, ip administered once a daily for 14 days relative to control; format: functional; settings: time 14 day
U-87 MG [19] = test: Antitumor activity against PTEN null human U-87MG cells xenografted female Ncr model assessed as T/C at 40 mg/kg, ip administered once a daily for 14 days relative to control; format: functional, U-87MG ATCC; settings: time 14 day
U-87 MG [20] = test: Antitumor activity against PTEN null human U-87MG cells xenografted female Ncr model assessed as body weight loss at 70 mg/kg, ip administered daily for 14 days relative to control; settings: time 14 day
Detroit 562 = test: Antiproliferative activity against human Detroit 562 cells harboring PI3KCA mutant assessed as cell growth inhibition incubated for 96 hrs by SRB assay; format: functional
[21] = Half life in BALB/C mouse kidney at 2.5 mg/kg, iv by LC-MS/MS analysis; format: ADME, organism-based; in short: as §3
[22] = AUClast in BALB/C mouse plasma at 50 mg/kg, ip by LC-MS/MS analysis; format: ADME, organism-based; settings: in vivo; in short: as §2
U-87 MG [23] = test: Antitumor activity against human U-87MG cells xenografted female Ncr model assessed as ratio of p-AKT Ser473/total AKT at 100 mg/kg, ip by 30 to 60 mins after dosing by electrochemiluminescent immunoassay relative to control; format: functional, U-87MG ATCC; settings: time 30-60 min
HCT-116 [24] = test: Antiproliferative activity against human HCT-116 cells harboring PI3KCA mutant assessed as cell growth inhibition incubated for 96 hrs by SRB assay; format: functional
[25] = Cmax in BALB/C mouse plasma at 50 mg/kg, ip by LC-MS/MS analysis; format: ADME, organism-based; settings: in vivo; in short: as §2
OVCAR-3 [26] = test: Antitumor activity against human OVCAR-3 cells xenografted female Ncr model assessed as T/C at 15 mg/kg, ip administered daily for 15 days relative to control; format: functional; settings: time 15 day
[27] = Tmax in BALB/C mouse liver at 2.5 mg/kg, iv by LC-MS/MS analysis; format: ADME, organism-based; in short: as §3

IC50 [1]: 13 nM
GI50 (A2780): 500 nM
Vd [6]: 0.71 L
half-life [9]: 42 min
IC50 [12]: 17 nM
GI50 (MDA-MB-435 [15]): 130 nM
half-life [21]: 54 min
AUClast [22]: 20.459 µM·h
GI50 (HCT-116 [24]): 930 nM
Cmax [25]: 6.68 µM
Tmax [27]: 4.98 min
Structure (SMILES): Oc1cccc(-c2nc(N3CCOCC3)c3oc4ncccc4c3n2)c1 [PI-103]
T/C (PC-3): 80.8%
inhibition at 0.05 µM (U-87 MG [2]): 44%
inhibition (U-87 MG [3]): Active
inhibition (U-87 MG [4]): Active
Body weight loss (HCT-116 [5]): <15%
T/C (MDA-MB-468 [7]): 47.2%
inhibition (U-87 MG [8]): Active
T/C (OVCAR-3 [10]): 62%
T/C (MDA-MB-435 [11]): 85%
inhibition (OVCAR-3 [13]): Active
T/C (HCT-116 [14]): 68%
T/C (MDA-MB-435 [16]): 69.8%
T/C (HCT-116 [17]): 28%
T/C (MDA-MB-468 [18]): 52.8%
T/C (IGROV-1): 74.7%
T/C (U-87 MG [19]): 89.1%
Body weight loss (U-87 MG [20]): <15%
GI50 (Detroit 562): 360 nM
Activity (U-87 MG [23]): ~50%
T/C (OVCAR-3 [26]): 61%
